Measured values from ChEMBL document CHEMBL1240468, “Regioselective hydrostannation of diarylalkynes directed by a labile ortho bromine atom: an easy access to stereodefined triarylolefins, hybrids of combretastatin A-4 and isocombretastatin A-4” (Eur J Med Chem, 2010).

Legend:
[1] = test system: HCT-116; experiment: Cytotoxicity against human HCT116 cells after 72 hrs; assay type: functional, cell-based; details: HCT-116, 72 h
Method in brief: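 Cells seeded at 5 × 10³ per well in growth medium, cultured 24 h, then given compound in DMSO (under 0.1% final). After 72 h incubation, resazurin added for 2 h and fluorescence read (excitation 560 nm). IC50 taken as concentration reducing cell growth by 50% after 72 h treatment.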

[2] = Inhibition of sheep brain tubulin microtubule assembly by turbidimetry assay; parameters: species or system Ovis aries
Method in brief: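 Sheep brain tubulin purified by two assembly–disassembly cycles, about 2–3 mg/mL in 0.1 M MES, 0.5 mM MgCl2, 1 mM EGTA, 1 mM GTP, pH 6.6. Compounds in DMSO; incubation 10 min at 37 °C, then 5 min at 0 °C. Assembly followed continuously by turbidity at 350 nm at 37 °C.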

| SMILES | IC50 [1] [µM] | IC50 ([2]; read-out: IC50) [µM] | IC50 [2] |
| --- | --- | --- | --- |
| COCOc1cc(/C=C(/c2ccc(OC)c(OCOC)c2)c2cc(OC)c(OC)c(OC)c2Br)ccc1OC | > 10 | 8 |  |
| COc1ccc(/C=C(\c2ccc(OC)cc2)c2cc(OC)c(OC)c(OC)c2)cc1 | > 10 | 8.1 |  |
| COc1ccc(/C(=C\c2cc(OC)c(OC)c(OC)c2)c2cc(OC)c(OC)c(OC)c2)cc1 | > 10 |  | Not Active |
| COc1ccc(/C=C(/c2ccc(OC)cc2)c2cc(OC)c(OC)c(OC)c2)cc1 | > 10 | 8 |  |
| COc1ccc(/C(=C/c2ccc(OC)c(O)c2)c2cc(OC)c(OC)c(OC)c2)cc1 | > 10 | 7.8 |  |
| COc1ccc(/C=C(/c2ccc(C)cc2)c2cc(OC)c(OC)c(OC)c2)cc1O | 3 |  | Not Active |
| COc1ccc(/C=C(\c2cc(OC)c(OC)c(OC)c2)c2ccc3ccccc3c2)cc1O | 8 |  | Not Active |
| COc1ccc(/C=C(/c2ccc(OC)c(F)c2)c2cc(OC)c(OC)c(OC)c2)cc1O | 8 |  | Not Active |
| COc1ccc(/C=C(/c2ccc(OC)c(O)c2)c2cc(OC)c(OC)c(OC)c2)cc1O | 5 | 8.5 |  |
| COc1ccc(/C(=C\c2cc(OC)c(OC)c(OC)c2)c2cc(OC)c(OC)c(OC)c2)c(Br)c1 | > 10 |  | Not Active |
| COc1ccc(/C=C(/c2ccc(OC)cc2)c2cc(OC)c(OC)c(OC)c2Br)cc1 | > 10 |  | Not Active |
| COc1ccc(/C(=C/c2ccc(OC)c(O[Si](C)(C)C(C)(C)C)c2)c2cc(OC)c(OC)c(OC)c2Br)cc1 | > 10 |  | Not Active |
| C=C(c1ccc(OC)c(O)c1)c1cc(OC)c(OC)c(OC)c1 | 0.002 | 2.1 |  |
| COc1ccc(/C=C\c2cc(OC)c(OC)c(OC)c2)cc1O [COMBRETASTATIN A4] | 0.002 |  |  |
